Here are results for eleven compounds from ChEMBL document CHEMBL4041517 (Eur J Med Chem, 2017).

In data set [1] the target is T1, Amine oxidase [flavin-containing] B (Homo sapiens, UniProt P27338).
T1 sequence (P27338 whole entry): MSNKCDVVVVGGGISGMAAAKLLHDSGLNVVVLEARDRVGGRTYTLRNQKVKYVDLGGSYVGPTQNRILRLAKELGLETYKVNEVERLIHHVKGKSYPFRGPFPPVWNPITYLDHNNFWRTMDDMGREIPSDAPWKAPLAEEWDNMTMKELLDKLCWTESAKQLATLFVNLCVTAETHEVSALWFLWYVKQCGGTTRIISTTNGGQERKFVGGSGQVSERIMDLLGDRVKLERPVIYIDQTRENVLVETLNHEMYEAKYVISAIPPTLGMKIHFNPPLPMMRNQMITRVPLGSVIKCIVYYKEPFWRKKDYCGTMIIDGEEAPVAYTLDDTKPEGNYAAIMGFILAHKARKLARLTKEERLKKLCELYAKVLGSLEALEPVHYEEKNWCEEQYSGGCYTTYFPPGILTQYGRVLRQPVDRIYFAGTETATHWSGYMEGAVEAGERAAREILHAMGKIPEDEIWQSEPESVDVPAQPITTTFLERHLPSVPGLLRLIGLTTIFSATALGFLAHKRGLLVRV
The data set is described as follows: Inhibition of recombinant human MAO-B using kynuramine as substrate by fluorescence spectrophotometry.

In data set [2] the target is T2, Amine oxidase [flavin-containing] A (Homo sapiens, UniProt P21397).
T2 sequence (P21397 whole entry): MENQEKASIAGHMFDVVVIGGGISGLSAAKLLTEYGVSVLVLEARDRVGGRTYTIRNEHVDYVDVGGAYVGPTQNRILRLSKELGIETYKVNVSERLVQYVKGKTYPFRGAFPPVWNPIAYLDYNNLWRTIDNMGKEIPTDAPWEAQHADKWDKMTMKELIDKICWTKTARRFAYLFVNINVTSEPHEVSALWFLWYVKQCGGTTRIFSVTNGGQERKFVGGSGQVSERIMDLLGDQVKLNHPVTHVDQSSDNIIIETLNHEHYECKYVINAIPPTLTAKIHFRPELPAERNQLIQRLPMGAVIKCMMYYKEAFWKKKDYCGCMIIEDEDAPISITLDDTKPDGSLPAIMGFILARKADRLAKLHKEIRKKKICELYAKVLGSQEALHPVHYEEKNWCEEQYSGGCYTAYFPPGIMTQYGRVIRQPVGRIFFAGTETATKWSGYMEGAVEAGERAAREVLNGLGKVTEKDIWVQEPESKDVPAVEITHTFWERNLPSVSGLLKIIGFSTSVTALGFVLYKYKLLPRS
The data set is described as follows: Inhibition of recombinant human MAO-A using kynuramine as substrate by fluorescence spectrophotometry.

For data set [3], the species on record is Homo sapiens. The data set is described as follows: Selectivity index, ratio of IC50 for recombinant human MAO-A to IC50 for recombinant human MAO-B. The essentials: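 Ratio of IC50 for MAO-A to IC50 for MAO-B. Each IC50 is the mean of triplicate fluorometric kynuramine-oxidation determinations on the recombinant human enzymes.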
Data set [4] has as its target T1, Amine oxidase [flavin-containing] B. The data set is described as follows: Reversible inhibition of recombinant human MAO-B assessed as residual activity pre-incubated at 4 times IC50 for 15 mins followed by dialysis for 24 hrs and subsequent kynuramine addition measured after 20 mins by fluorescence spectrophotometric analysis relative to untreated control. The essentials:
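Recombinant MAO-B is preincubated with inhibitor for 15 min at 37 °C, then dialysed for 24 h at 4 °C. It is then diluted two-fold by adding kynuramine (50 final) and incubated 20 min at 37 °C. 4-Hydroxyquinoline is read fluorometrically. Residual activity is compared with an inhibitor-free dialysed control; triplicates, mean ± SD. (R)-Deprenyl is run the same way.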

The target is the same in data set [5]. The data set is described as follows: Reversible inhibition of recombinant human MAO-B assessed as residual activity pre-incubated at 4 times IC50 for 15 mins followed by kynuramine addition measured after 20 mins by fluorescence spectrophotometric analysis relative to untreated control. In outline:
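Recombinant MAO-B is preincubated with inhibitor for 15 min at 37 °C without dialysis. It is then diluted two-fold by adding kynuramine (50 final) and incubated 20 min at 37 °C. 4-Hydroxyquinoline is measured fluorometrically. Residual rate is compared with control; triplicates, mean ± SD.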

As a reminder, the IC50 is the point on the concentration scale where inhibition reaches its midpoint. With `O=[N+]([O-])/C=C/c1cccc(OCc2ccccc2)c1`, the IC50 was found to be 0.085 µM in data set [1] and 3.65 µM in data set [2]. Moreover, the Ratio IC50 in data set [3] is 43.
On to `Cc1cccc(COc2cccc(/C=C/[N+](=O)[O-])c2)c1`, for which the results for the IC50 in data set [1] and in data set [2] were 0.565 µM and 11.8 µM, respectively. The Ratio IC50 in data set [3] was found to be 21.
As to `O=[N+]([O-])/C=C/c1cccc(OCc2ccc(F)cc2)c1`, the half-maximal inhibitory concentration (IC50) in data set [1] turned out to be 0.039 µM; in data set [2], 6.46 µM. The Activity in data set [4] turned out to be 38%; in data set [5] it was 37%. In data set [3], the Ratio IC50 came to 166.
On to `O=[N+]([O-])/C=C/c1cccc(OCc2cccc(F)c2)c1`, for which the 50% inhibitory concentration (IC50) was 0.103 µM in data set [1] and 4.2 µM in data set [2]. In addition, the Ratio IC50 in data set [3] stood at 41.
The like results for `O=[N+]([O-])/C=C/c1cccc(OCc2ccc(C(F)(F)F)cc2)c1` were, in that order, 0.106 µM, 6.6 µM and 62.
For the compound `O=[N+]([O-])/C=C/c1cccc(OCc2cccc(Cl)c2)c1`, the half-inhibitory concentration (IC50) in data set [1] is 0.105 µM; in data set [2], 3.52 µM. Also, the Ratio IC50 in data set [3] turned out to be 34.
As for `O=[N+]([O-])/C=C/c1cccc(OCc2cccc(Br)c2)c1`, the IC50 in data set [1] was 0.262 µM; in data set [2], 6.63 µM. The Ratio IC50 in data set [3] is 25.
As for `O=[N+]([O-])/C=C/c1cccc(OCc2cccc(C(F)(F)F)c2)c1`, the half-maximal inhibitory concentration (IC50) in data set [1] was 0.273 µM; in data set [2], 8.78 µM. Moreover, the Ratio IC50 in data set [3] turned out to be 32.
For `Cc1ccc(COc2cccc(/C=C/[N+](=O)[O-])c2)cc1`, the IC50 in data set [1] worked out at 0.192 µM; in data set [2], 9.36 µM. In data set [3], the Ratio IC50 is 49.
Consider `O=[N+]([O-])/C=C/c1cccc(OCc2ccc(Cl)cc2)c1`, for which the IC50 came out at 0.144 µM in data set [1] and 7.59 µM in data set [2]. Besides, in data set [3], the Ratio IC50 was 53.
For `O=[N+]([O-])/C=C/c1cccc(OCc2ccc(Br)cc2)c1`, the IC50 in data set [1] and in data set [2] was > 100 µM throughout.
